Assay results from PMC7614726 (ACS chemical neuroscience, 2020).

What was measured:
[1] = test system: acetylated α-tubulin in human whole blood lymphocytes; experiment: Human whole blood assay, acetylated α-tubulin by flow cytometry; type: cell-based; details: 10 and 30 μM
Method in brief: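 Whole blood from healthy volunteers (25 μL) was mixed with compound diluted in RPMI 1640/10% FBS, with 0.1% DMSO final in controls. Incubation was 30 min at 37°C/5% CO2, then 3.5 h more after adding medium. Cells were lysed/fixed 10 min at room temperature and permeabilised 20 min on ice. Staining used AF647-labelled anti-acetylated α-tubulin or isotype control, 20–30 min on ice. Flow cytometry used a lymphocyte gate.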

[2] = Precipitation on addition to culture medium; type: physicochemical; details: culture medium (RPMI 1640, 10% FBS)
[3] = test system: wild-type SCG neurons; experiment: Axonal transport of mitochondria in dissociated wild-type SCG neurons; type: cell-based, mouse; details: 100 nM T-3796106, 250 nM T-3793168, 1 μM Tubastatin A, 24 h
[4] = test system: SCG neurons expressing HSPB1^S135F; experiment: Axonal transport of mitochondria in SCG neurons expressing HSPB1 S135F; type: cell-based, mouse; details: 24 h, 100 nM T-3796106, 250 nM T-3793168, 1 μM Tubastatin A
Method in brief: (§1)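 Medium contained NGF, 10% FBS and 4 μM aphidicolin. Nuclei were microinjected with mutant human HSPB1 plus mito-EGFP (total DNA ≤0.05 μg/μL). Controls got DMSO. Spinning-disk confocal at 37°C/5% CO2, […], frames 1 s apart for 2 min, 4–5 neurons per dish. Difference Tracker counted moving particles per 1000 pixels.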

[5] = test system: SCG neurons expressing HSPB1^P182L; experiment: Axonal transport of mitochondria in SCG neurons expressing HSPB1 P182L; type: cell-based, mouse; details: 100 nM T-3796106, 250 nM T-3793168, 1 μM Tubastatin A
Method in brief: as §1

| Concentration showing some precipitate when added in the culture medium [2] [µM] | SMILES | Levels of acetylated a-tubulin at 10 versus 30 μM [1] | Number, average and maximum velocity of axonally transported mitochondria [3] | Average and maximum speed of mitochondria movement [4] | Rescue of anterograde mitochondrial transport (number of moving mitochondria) [4] | Effect on mitochondrial movement [5] |
| --- | --- | --- | --- | --- | --- | --- |
| 300 | O=C(CCCCCCNC(=O)c1cnc(N(c2ccccc2)c2ccccc2)nc1)NO [ACY-1215] | almost the same | – | – | – | – |
| – | CN1CCc2c(c3ccccc3n2Cc2ccc(C(=O)NO)cc2)C1 [Tubastatin A] | almost the same | no significant change | unaffected by any of these treatments | rescue of anterograde axonal transport | no effect on mitochondrial movement |
